Calls of active or inactive are those of the source. No cut-off for these calls is given here.
Legend:
Format in all cases: functional, cell-based
[1] = biological target: T1, Bile acid receptor (Homo sapiens) (UniProt Q96RI1); test: Antagonist activity at FXR expressed in human HepG2 cells assessed as inhibition of CDCA-mediated transactivation at 10 uM after 48 hrs by luciferase reporter gene assay
T1 sequence (whole entry): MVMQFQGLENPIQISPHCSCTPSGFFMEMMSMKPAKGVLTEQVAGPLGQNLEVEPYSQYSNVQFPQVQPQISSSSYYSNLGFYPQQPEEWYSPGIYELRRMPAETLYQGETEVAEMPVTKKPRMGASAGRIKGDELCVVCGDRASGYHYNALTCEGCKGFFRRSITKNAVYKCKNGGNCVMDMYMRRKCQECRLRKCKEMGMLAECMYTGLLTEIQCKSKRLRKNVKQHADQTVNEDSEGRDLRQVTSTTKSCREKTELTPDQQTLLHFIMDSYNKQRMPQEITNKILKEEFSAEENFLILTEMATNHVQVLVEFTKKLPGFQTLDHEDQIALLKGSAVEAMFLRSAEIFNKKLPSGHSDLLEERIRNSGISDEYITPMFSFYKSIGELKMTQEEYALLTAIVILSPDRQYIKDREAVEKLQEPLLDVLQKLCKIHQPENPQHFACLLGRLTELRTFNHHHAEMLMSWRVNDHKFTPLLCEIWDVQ
Outline: (§1)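 Antagonism was tested in the FXR transactivation system: HepG2 cells transfected with FXR, RXR, β-gal and the hsp27 IR1-luciferase reporter. Cells were stimulated 48 h after transfection for 18 h with 10 μM CDCA plus test agent. Luciferase was normalised to β-gal. Four experiments were run.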

[2] = biological target: T2, Nuclear receptor subfamily 1 group I member 2 (Homo sapiens, UniProt O75469); test: Agonist activity at PXR expressed in human HepG2 cells assessed as transactivation […] by luciferase reporter gene assay
T2 sequence (O75469 whole entry): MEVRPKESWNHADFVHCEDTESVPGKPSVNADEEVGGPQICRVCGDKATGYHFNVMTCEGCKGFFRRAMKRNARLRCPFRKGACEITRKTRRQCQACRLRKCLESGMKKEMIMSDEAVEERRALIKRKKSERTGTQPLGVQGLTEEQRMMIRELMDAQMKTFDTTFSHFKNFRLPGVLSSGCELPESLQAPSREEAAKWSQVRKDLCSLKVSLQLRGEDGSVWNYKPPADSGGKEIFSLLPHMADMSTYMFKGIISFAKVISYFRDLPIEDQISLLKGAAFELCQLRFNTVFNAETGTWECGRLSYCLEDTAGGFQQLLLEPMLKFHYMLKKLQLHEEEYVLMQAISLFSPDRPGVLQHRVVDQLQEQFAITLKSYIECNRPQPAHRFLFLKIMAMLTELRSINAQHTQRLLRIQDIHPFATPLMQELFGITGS

[3] = biological target: T1, Bile acid receptor (Homo sapiens); test: Agonist activity at FXR expressed in human HepG2 cells at 50 uM after 48 hrs by luciferase reporter gene based transactivation assay
Outline: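 HepG2 cells (5 × 10⁵/well) were transfected using Fugene HD with pSG5-FXR, pSG5-RXR, pCMV-β-gal and the p(hsp27)-TK-LUC reporter (IR1 element). Cells were stimulated 48 h post-transfection for 18 h. Luciferase from lysates was normalised to β-galactosidase activity. Four experiments were run.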

[4] = biological target: T1, Bile acid receptor (Homo sapiens); test: Antagonist activity at FXR expressed in human HepG2 cells assessed as inhibition of 6-ECDCA-mediated transactivation at 50 uM after 48 hrs by luciferase reporter gene assay
Outline: (§2)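 The FXR/RXR/hsp27-luciferase HepG2 transfection system was used, with test agent co-administered alongside 6-ECDCA. Stimulation was 18 h, starting 48 h after transfection. Luciferase was normalised to β-galactosidase.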

[5] = biological target: T1, Bile acid receptor (Homo sapiens); test: Agonist activity at FXR expressed in human HepG2 cells assessed as increase in BSEP mRNA level at 10 uM by RT-PCR analysis
Outline: (§3)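 HepG2 cells exposed to 10 μM test agent, alone or with 10 μM CDCA. mRNA was measured by SYBR Green real-time PCR with 50 ng template and 0.2 μM of each primer. Cycling was 95 °C 2 min, then 40 cycles of 95/55/72 °C. Reactions ran in triplicate. CT was normalised to GAPDH, and ΔΔCT was taken against untreated cells. Four experiments were run.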

[6] = biological target: T1, Bile acid receptor (Homo sapiens); test: Agonist activity at FXR expressed in human HepG2 cells assessed as effect on SHP mRNA level at 10 uM by RT-PCR analysis; outline: as §3
[7] = biological target: T1, Bile acid receptor (Homo sapiens); test: Antagonist activity at FXR expressed in human HepG2 cells assessed as inhibition of CDCA-mediated transactivation at 50 uM after 48 hrs by luciferase reporter gene assay; outline: as §1
[8] = biological target: T1, Bile acid receptor (Homo sapiens); test: Antagonist activity at FXR expressed in human HepG2 cells assessed as inhibition of 6-ECDCA-mediated transactivation at 10 uM after 48 hrs by luciferase reporter gene assay; outline: as §2
[9] = biological target: T1, Bile acid receptor (Homo sapiens); test: Agonist activity at FXR expressed in human HepG2 cells assessed as increase in OSTalpha mRNA level at 10 uM by RT-PCR analysis; outline: as §3
[10] = biological target: T2, Nuclear receptor subfamily 1 group I member 2; test: Antagonist activity at PXR expressed in human HepG2 cells assessed as inhibition of rifaximin-induced CYP3A4 mRNA expression at 50 uM by RT-PCR analysis; conditions: hepg2, 50 µM
[11] = biological target: T1, Bile acid receptor (Homo sapiens); test: Agonist activity at FXR expressed in human HepG2 cells assessed as increase in CYP7A1 mRNA level at 10 uM by RT-PCR analysis relative to control; outline: as §3

SMILES | inhibition [1] | Activity [2] | Activity [3] | inhibition [4] | Activity [5] | Activity [6] | inhibition [7] | inhibition [8] | Activity [9] | inhibition (INH) [10] | fold change (FC) [11]
C=C1[C@@H](O)CC[C@@]2(C)[C@H]1C[C@@H](O)C1=C3[C@H](O)C[C@H]([C@H](C)CC[C@@H](C)C(C)C)[C@@]3(C)CC[C@@H]12 [CONICASTEROL E] | inactive | Active | Active | inactive | Active | inactive | inactive | inactive | Active | Not Active | 2
CO[C@H]1/C=C/O[C@@]2(C)Oc3c(C)c(O)c4c(O)c(c5c(nc6cc(C)ccn65)c4c3C2=O)NC(=O)/C(C)=C\C=C\[C@H](C)[C@H](O)[C@@H](C)[C@@H](O)[C@@H](C)[C@H](OC(C)=O)[C@@H]1C [RIFAXIMIN] | – | Active | – | – | – | – | – | – | – | – | –

Source: ChEMBL document CHEMBL1949586, “Conicasterol E, a small heterodimer partner sparing farnesoid X receptor modulator endowed with a pregnane X receptor agonistic activity, from the marine sponge Theonella swinhoei” (J Med Chem, 2012)
